Here are results for five compounds from ChEMBL document CHEMBL3525985, “Regiospecificity and stereospecificity of human UDP-glucuronosyltransferases in the glucuronidation of estriol, 16-epiestriol, 17-epiestriol, and 13-epiestradiol” (Drug Metab Dispos, 2013).

Type in all cases: ADME
Data set [1] can be described thus: Drug metabolism in human intestine microsomes assessed as estriol-17-glucuronide formation after 15 to 60 mins by Michaelis-Menten equation analysis in presence of UDPGA. The gist of the method:
(§1)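 Pooled human intestine microsomes (6 donors), 0.5 or 10 µg, with alamethicin at 5% of total protein. Incubated with 50 mM phosphate pH 7.4, 10 mM MgCl₂, 5 mM UDPGA and 10% DMSO for 15–60 min at 37°C. Each glucuronide regioisomer quantified by HPLC, in triplicate, with substrate consumption at or below 10%.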

Data set [2] has as its target T1, UDP-glucuronosyltransferase 1A3 (Homo sapiens, UniProt P35503).
T1 sequence (P35503 whole entry): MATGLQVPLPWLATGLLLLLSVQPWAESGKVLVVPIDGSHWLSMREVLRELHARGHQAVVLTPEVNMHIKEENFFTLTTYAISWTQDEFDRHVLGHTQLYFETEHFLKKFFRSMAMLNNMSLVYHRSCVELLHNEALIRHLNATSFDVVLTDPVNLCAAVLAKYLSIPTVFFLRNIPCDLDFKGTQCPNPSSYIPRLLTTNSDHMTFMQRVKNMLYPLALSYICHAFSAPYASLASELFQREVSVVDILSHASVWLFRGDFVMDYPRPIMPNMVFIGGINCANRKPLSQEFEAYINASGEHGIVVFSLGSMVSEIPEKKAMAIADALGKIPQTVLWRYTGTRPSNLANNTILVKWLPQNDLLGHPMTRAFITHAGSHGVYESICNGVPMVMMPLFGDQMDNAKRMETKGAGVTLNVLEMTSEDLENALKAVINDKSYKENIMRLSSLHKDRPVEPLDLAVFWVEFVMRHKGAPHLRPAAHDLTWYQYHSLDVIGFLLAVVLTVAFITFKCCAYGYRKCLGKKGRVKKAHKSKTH
In words: Drug metabolism assessed as recombinant human C-terminal His-tagged UGT1A3-mediated 16-epiestriol-16-glucuronide formation after 15 to 60 mins by Michaelis-Menten equation analysis in presence of UDPGA. As to conditions: recombinant enzyme.

Data set [3] can be described thus: Drug metabolism in human intestine microsomes assessed as 16-epiestriol-16-glucuronide formation after 15 to 60 mins by Michaelis-Menten equation analysis in presence of UDPGA. An outline of the steps:
as §1

Data set [4] addresses T2, UDP-glucuronosyltransferase 2B17 (Homo sapiens, UniProt O75795).
T2 sequence (O75795 whole entry): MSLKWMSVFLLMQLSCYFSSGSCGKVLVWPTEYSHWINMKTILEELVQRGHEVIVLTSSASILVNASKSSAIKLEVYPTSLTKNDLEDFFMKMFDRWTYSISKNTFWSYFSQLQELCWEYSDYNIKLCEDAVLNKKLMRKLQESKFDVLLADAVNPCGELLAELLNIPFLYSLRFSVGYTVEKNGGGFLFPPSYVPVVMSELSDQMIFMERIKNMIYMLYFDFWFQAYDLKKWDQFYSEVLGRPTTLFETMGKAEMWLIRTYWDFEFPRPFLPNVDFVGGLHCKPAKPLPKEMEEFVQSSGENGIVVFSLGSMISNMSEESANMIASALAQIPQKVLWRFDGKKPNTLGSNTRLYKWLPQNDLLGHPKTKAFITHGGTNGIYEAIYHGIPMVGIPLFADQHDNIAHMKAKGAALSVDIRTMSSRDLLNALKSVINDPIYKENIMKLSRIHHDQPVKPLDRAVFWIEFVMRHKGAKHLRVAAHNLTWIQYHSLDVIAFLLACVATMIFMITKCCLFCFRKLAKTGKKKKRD
In words: Drug metabolism assessed as recombinant human C-terminal His-tagged UGT2B17-mediated 13-epiestradiol-3-glucuronide formation at 200 uM after 15 to 60 mins by HPLC analysis in presence of UDPGA. The following applies: recombinant enzyme. The gist of the method:
(§2)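 Screening at a single substrate concentration of 200 μM, in triplicate. The reaction used 5 or 50 µg of UGT-enriched insect cell membranes in 50 mM phosphate pH 7.4 with 10 mM MgCl₂ and 5 mM UDPGA, 10% final DMSO. Incubation was 15–60 min at 37°C. Perchloric acid stopped the reaction and supernatants were analysed by HPLC. Controls lacked UDPGA. Rates were normalized to relative UGT expression level.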

Data set [5] concerns the target T3, UDP-glucuronosyltransferase 2B15 (Homo sapiens, UniProt P54855).
T3 sequence (P54855 whole entry): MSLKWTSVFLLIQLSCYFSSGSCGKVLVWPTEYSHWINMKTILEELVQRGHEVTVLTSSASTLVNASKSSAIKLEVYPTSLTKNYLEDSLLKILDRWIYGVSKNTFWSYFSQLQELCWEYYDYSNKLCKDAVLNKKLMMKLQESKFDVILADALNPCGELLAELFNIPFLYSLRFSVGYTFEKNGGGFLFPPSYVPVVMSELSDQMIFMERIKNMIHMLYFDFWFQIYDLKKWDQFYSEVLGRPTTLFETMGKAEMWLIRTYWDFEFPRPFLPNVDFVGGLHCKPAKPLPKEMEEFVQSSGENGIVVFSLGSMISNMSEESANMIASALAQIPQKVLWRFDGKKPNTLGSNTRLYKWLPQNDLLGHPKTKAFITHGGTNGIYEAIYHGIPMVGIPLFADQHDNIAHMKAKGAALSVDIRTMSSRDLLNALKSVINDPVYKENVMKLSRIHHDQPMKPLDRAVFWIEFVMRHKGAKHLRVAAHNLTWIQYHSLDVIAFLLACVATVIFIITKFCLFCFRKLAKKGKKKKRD
In words: Drug metabolism assessed as recombinant human C-terminal […]-mediated 17-epiestriol-3-glucuronide formation at 200 uM after 15 to 60 mins by HPLC analysis in presence of UDPGA. As to conditions: recombinant enzyme.

The next data set concerns Liver microsome. The data set can be described thus: Drug metabolism in human liver microsomes assessed as 17-epiestriol-3-glucuronide formation after 15 to 60 mins by Michaelis-Menten equation analysis in presence of UDPGA. The gist of the method: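 Pooled human liver microsomes (30 donors), 0.5 or 10 µg, with alamethicin at 5% of total protein. Incubated with 50 mM phosphate pH 7.4, 10 mM MgCl₂, 5 mM UDPGA and 10% DMSO for 15–60 min at 37°C. Each glucuronide regioisomer quantified by HPLC, in triplicate, with substrate consumption at or below 10%.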
A general note: Microsomes from liver hold many membrane-bound enzymes, among them those of drug oxidation.

Data set [6] deals with T2, UDP-glucuronosyltransferase 2B17. In words: Drug metabolism assessed as recombinant human C-terminal His-tagged UGT2B17-mediated estradiol-17-glucuronide formation at 200 uM after 15 to 60 mins by HPLC analysis in presence of UDPGA. As to conditions: recombinant enzyme. An outline of the steps:
as §2

As a reminder, the Km is the substrate concentration at which the rate is half of its maximum. In general, Vmax refers to the rate approached at saturating substrate. As for `C[C@]12CC[C@@H]3c4ccc(O)cc4CC[C@H]3[C@@H]1C[C@@H](O)[C@@H]2O` [ESTRIOL], in data set [1], the Michaelis constant (Km) came to 1120 µM and the maximal velocity (Vmax) amounted to 2095 pmol/min/mg.

Turning to `C[C@]12CC[C@@H]3c4ccc(O)cc4CC[C@H]3[C@@H]1C[C@H](O)[C@@H]2O` [EPIESTRIOL], the Drug metabolism in data set [2] was found to be 5 pmol/min/mg. For the same compound, in data set [3], the Km turned out to be 43 µM and the Vmax was 1480 pmol/min/mg.

In the case of `C[C@@]12CC[C@@H]3c4ccc(O)cc4CC[C@H]3[C@@H]1CC[C@@H]2O`, the Drug metabolism result in data set [4] is reported as “metabolite_detected”.

Turning to `C[C@]12CC[C@@H]3c4ccc(O)cc4CC[C@H]3[C@@H]1C[C@@H](O)[C@H]2O`, the Drug metabolism result in data set [5] was “metabolite_detected”. For the same compound, in the data set with Liver microsome, the Km was 380 µM and the Vmax was 805 pmol/min/mg.

Consider `C[C@]12CC[C@@H]3c4ccc(O)cc4CC[C@H]3[C@@H]1CC[C@@H]2O` [ESTRADIOL], for which the Drug metabolism result in data set [6] is “metabolite_detected”.
